Measured values published in ChEMBL document CHEMBL4402563, “Preclinical Optimization of gp120 Entry Antagonists as anti-HIV-1 Agents with Improved Cytotoxicity and ADME Properties through Rational Design, Synthesis, and Antiviral Evaluation” (J Med Chem, 2020).
In brackets after ≈: the same amount, converted by molar mass.

Experiments:
[1] = Protein binding in human plasma at 5 uM measured for 4 hrs by LC-MS/MS analysis; type: ADME, cell-free
[2] = molecular target: Cytochrome P450 2C19 (Homo sapiens, UniProt P33261); test: Inhibition of CYP2C19 in human liver microsomes using S-mephenytoin as substrate preincubated for 5 mins followed by NADPH addition and measured for 10 to 30 mins by LC-MS/MS analysis; type: ADME
Outline: (§1)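 Inhibition was screened in a panel of eight CYP450 isoforms, with test concentrations escalated up to 100 μM.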

[3] = Cytotoxicity against dog Cf2Th-CCR5 cells infected with CD4-dependent pseudovirus HIV1 ADA incubated for 48 hrs by MTS assay
[4] = molecular target: T1, Cytochrome P450 1A2 (Homo sapiens, UniProt P05177); test: Inhibition of CYP1A2 in human liver microsomes using phenacetin as substrate preincubated for 5 mins followed by NADPH addition and measured for 10 to 30 mins by LC-MS/MS analysis; type: ADME; outline: as §1
T1 sequence (P05177 whole entry): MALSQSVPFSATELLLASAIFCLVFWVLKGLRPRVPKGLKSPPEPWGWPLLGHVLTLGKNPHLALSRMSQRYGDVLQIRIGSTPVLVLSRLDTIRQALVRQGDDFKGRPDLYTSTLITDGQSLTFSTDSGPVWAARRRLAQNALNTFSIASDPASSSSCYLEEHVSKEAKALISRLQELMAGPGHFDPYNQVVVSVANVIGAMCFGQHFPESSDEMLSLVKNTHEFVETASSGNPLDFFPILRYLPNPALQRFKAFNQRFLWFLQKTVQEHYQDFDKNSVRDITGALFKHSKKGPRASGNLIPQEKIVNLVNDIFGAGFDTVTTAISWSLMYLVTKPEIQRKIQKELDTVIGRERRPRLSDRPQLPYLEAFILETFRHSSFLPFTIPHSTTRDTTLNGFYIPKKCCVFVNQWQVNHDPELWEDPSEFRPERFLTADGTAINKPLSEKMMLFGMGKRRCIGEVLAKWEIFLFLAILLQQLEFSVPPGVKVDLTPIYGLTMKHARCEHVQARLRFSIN

[5] = molecular target: T2, Cytochrome P450 2C8 (Homo sapiens, UniProt P10632); test: Inhibition of CYP2C8 in human liver microsomes using amodiaquine as substrate preincubated for 5 mins followed by NADPH addition and measured for 10 to 30 mins by LC-MS/MS analysis; type: ADME; outline: as §1
T2 sequence (P10632 whole entry): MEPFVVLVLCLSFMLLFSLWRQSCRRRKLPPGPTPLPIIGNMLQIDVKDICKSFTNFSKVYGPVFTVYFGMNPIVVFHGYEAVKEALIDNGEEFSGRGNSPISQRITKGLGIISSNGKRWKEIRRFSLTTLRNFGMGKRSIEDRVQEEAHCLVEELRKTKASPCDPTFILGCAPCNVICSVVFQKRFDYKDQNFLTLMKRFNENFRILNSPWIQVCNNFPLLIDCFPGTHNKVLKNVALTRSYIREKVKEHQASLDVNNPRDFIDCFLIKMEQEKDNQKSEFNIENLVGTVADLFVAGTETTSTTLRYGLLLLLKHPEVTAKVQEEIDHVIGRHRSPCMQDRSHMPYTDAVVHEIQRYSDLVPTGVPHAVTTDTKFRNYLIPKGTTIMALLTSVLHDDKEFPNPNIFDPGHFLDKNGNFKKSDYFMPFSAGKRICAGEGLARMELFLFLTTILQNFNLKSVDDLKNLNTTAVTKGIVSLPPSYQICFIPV

[6] = Metabolic stability in human liver microsomes assessed as parent compound remaining at 3 uM preincubated for 3 mins followed by NADPH addition and measured up to 120 mins by LC-MS/MS analysis; type: ADME, Microsome; settings: read-out: Stability
[7] = Apparent permeability from basolateral side to apical side in human Caco2 cells at 5 uM preincubated with vals-podar for 30 mins and measured for 120 mins by LC-MS/MS analysis; type: ADME, cell-based; settings: Caco-2, with valspodar (printed as vals-podar; concentration not stated)
Outline: (§2)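 Bidirectional Caco-2 transport run with the P-gp inhibitor valspodar at 1 μM. Papp is given as ×10−6 cm/sec for each direction, and the efflux ratio is taken from B-to-A over A-to-B.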

[8] = Apparent permeability from apical to basolateral side in human Caco2 cells at 5 uM measured for 120 mins by LC-MS/MS analysis; type: ADME, cell-based; settings: caco-2, 2 h
[9] = Half life in human liver microsomes at 3 uM preincubated for 3 mins followed by NADPH addition and measured up to 120 mins by LC-MS/MS analysis; type: ADME, Microsome; settings: 2 h
[10] = molecular target: T3, CYP3A (Homo sapiens, UniProt P08684+P20815+P24462+Q9HB55); test: Inhibition of CYP3A in human liver microsomes using midazolam as substrate preincubated for 5 mins followed by NADPH addition and measured for 10 to 30 mins by LC-MS/MS analysis; type: ADME; settings: probe midazolam; outline: as §1
[11] = tested on: TZM; test: Cytotoxicity against human TZM-bl cells incubated for 3 days by MTS assay; type: cell-based; settings: 72 h
[12] = Intrinsic clearance in human liver microsomes at 3 uM preincubated for 3 mins followed by NADPH addition and measured up to 120 mins by LC-MS/MS analysis; type: ADME, Microsome; settings: 2 h
[13] = molecular target: T4, Cytochrome P450 2B6 (Homo sapiens, UniProt P20813); test: Inhibition of CYP2B6 in human liver microsomes using bupropion as substrate preincubated for 5 mins followed by NADPH addition and measured for 10 to 30 mins by LC-MS/MS analysis; type: ADME; outline: as §1
T4 sequence (P20813 whole entry): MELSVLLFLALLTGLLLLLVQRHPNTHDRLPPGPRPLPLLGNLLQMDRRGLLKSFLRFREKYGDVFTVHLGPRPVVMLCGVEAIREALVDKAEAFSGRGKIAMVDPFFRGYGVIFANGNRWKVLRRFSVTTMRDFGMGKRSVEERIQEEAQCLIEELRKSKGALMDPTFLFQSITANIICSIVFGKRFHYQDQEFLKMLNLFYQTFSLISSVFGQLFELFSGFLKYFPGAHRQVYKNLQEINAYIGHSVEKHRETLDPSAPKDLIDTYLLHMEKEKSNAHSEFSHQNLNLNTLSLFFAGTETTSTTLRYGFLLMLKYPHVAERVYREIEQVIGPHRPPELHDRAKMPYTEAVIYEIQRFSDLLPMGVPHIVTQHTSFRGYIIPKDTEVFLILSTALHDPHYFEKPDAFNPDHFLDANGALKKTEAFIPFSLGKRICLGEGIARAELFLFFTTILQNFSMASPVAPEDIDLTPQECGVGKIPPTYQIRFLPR

[14] = molecular target: Cytochrome P450 2D6 (Homo sapiens, UniProt P10635); test: Inhibition of CYP2D6 in human liver microsomes using bufuralol as substrate preincubated for 5 mins followed by NADPH addition and measured for 10 to 30 mins by LC-MS/MS analysis; type: ADME; outline: as §1
[15] = molecular target: Cytochrome P450 2C9 (Homo sapiens, UniProt P11712); test: Inhibition of CYP2C9 in human liver microsomes using diclofenac as substrate preincubated for 5 mins followed by NADPH addition and measured for 10 to 30 mins by LC-MS/MS analysis; type: ADME; outline: as §1
[16] = Apparent permeability from apical to basolateral side in human Caco2 cells at 5 uM preincubated with vals-podar for 30 mins and measured for 120 mins by LC-MS/MS analysis; type: ADME, cell-based; settings: Caco-2, with valspodar (printed as vals-podar; concentration not stated); outline: as §2
[17] = Solubility of compound in pH 7.4 PBS buffer at 1 mg incubated for overnight by LC-MS/MS analysis; type: physicochemical; settings: in vitro
Outline: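 Aqueous solubility was measured in phosphate buffer at pH 7.4 and reported in mg/mL.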

[18] = Apparent permeability from basolateral side to apical side in human Caco2 cells at 5 uM measured for 120 mins by LC-MS/MS analysis; type: ADME, cell-based; settings: caco-2, 2 h
[19] = molecular target: T3, CYP3A; test: Inhibition of CYP3A in human liver microsomes using testosterone as substrate preincubated for 5 mins followed by NADPH addition and measured for 10 to 30 mins by LC-MS/MS analysis; type: ADME; settings: probe testosterone; outline: as §1

Cytochrome P450 2C9, sequence (P11712 whole entry): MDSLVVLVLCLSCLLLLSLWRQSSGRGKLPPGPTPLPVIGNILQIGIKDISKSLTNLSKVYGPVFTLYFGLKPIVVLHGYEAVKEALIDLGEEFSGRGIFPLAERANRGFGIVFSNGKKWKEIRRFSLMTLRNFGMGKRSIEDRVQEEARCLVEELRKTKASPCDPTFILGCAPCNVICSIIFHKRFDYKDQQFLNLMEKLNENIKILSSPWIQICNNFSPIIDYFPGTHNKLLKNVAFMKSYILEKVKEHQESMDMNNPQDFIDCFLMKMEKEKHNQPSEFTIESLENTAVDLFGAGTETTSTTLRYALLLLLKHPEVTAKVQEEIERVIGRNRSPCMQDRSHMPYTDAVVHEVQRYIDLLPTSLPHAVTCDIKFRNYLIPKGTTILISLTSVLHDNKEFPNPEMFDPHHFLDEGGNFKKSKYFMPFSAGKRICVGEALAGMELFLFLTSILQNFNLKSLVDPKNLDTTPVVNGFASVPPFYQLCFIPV
Cytochrome P450 2C19, sequence (P33261 whole entry, canonical isoform): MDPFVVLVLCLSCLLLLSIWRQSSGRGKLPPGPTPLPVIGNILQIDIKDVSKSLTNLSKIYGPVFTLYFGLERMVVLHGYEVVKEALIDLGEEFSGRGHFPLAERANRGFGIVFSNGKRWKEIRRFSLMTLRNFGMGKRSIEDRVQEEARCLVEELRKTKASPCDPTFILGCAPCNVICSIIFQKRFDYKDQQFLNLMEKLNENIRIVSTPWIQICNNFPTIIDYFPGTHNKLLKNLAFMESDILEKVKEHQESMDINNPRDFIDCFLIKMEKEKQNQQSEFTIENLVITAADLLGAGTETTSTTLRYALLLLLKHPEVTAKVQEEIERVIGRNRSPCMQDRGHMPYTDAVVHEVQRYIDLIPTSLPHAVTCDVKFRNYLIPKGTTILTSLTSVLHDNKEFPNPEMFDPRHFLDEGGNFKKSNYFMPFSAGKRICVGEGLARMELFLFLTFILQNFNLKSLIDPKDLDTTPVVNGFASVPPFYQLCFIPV
Cytochrome P450 2D6, sequence (P10635 whole entry): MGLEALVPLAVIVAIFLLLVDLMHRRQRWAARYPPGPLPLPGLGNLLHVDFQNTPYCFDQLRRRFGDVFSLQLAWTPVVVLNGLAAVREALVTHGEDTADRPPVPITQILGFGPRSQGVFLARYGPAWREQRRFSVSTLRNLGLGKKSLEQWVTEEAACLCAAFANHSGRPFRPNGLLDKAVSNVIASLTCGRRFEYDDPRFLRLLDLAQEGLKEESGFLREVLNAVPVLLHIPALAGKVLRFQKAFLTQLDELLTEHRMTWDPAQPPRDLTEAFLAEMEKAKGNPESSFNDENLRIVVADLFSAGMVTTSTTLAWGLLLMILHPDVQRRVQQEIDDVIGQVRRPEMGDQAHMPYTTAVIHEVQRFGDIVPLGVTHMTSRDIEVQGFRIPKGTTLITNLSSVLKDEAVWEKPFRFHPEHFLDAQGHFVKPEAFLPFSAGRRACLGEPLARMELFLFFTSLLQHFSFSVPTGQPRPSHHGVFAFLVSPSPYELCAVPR

PPB [1]: 99.2%
IC50 [2]: > 100 µM
IC50 [4]: 70.1 µM
IC50 [5]: > 100 µM
remaining at 2 h, 3 µM [6]: 93.5%
Papp B→A at 2 h, 5 µM [7]: 10.5 ×10⁻⁶ cm/s
Papp [8]: 6.51 ×10⁻⁶ cm/s
t1/2 [9]: > 120 min
IC50 [10]: > 100 µM
CLH [12]: < 0.0116 mL/min/mg
IC50 [13]: 85.4 µM
IC50 [14]: > 100 µM
IC50 [15]: > 100 µM
Papp A→B at 2 h, 5 µM [16]: 14 ×10⁻⁶ cm/s
solubility [17]: 0.734 mg/mL (≈ 1730 µM)
Papp [18]: 20.3 ×10⁻⁶ cm/s
IC50 [19]: > 62.2 µM
Structure (SMILES): Cc1cc(-c2ccc(C(F)(F)F)cn2)[nH]c1C(=O)N[C@@H](CN)c1ncc(CO)s1
Activity [3]: Non-Toxic
CC50 [11]: 109 µM
